Data as given in ChEMBL document CHEMBL3425408, “Design, synthesis, in vitro, and in vivo anticancer and antiangiogenic activity of novel 3-arylaminobenzofuran derivatives targeting the colchicine site on tubulin” (J Med Chem, 2015).
The source made the active and inactive calls. The calls are words filed in the database; no cut-off is given here.

Columns and labels:
HeLa = assay: Antiproliferative activity against human HeLa cells after 72 hrs by (3-(4,5-dimethylthiazol-2-yl)-2,5-diphenyltetrazolium bromide test; format: functional, cell-based
MCF7 = assay: Antiproliferative activity against human MCF7 cells after 72 hrs by (3-(4,5-dimethylthiazol-2-yl)-2,5-diphenyltetrazolium bromide test; format: functional, cell-based; conditions: MCF7, 72 h
A549 = assay: Antiproliferative activity against human A549 cells after 72 hrs by (3-(4,5-dimethylthiazol-2-yl)-2,5-diphenyltetrazolium bromide test; format: functional, cell-based; conditions: A549, 72 h
HT-29 = assay: Antiproliferative activity against human HT-29 cells after 72 hrs by (3-(4,5-dimethylthiazol-2-yl)-2,5-diphenyltetrazolium bromide test; format: functional, cell-based; conditions: HT-29, 72 h
[1] = Antiproliferative activity against human HL60 cells after 72 hrs by (3-(4,5-dimethylthiazol-2-yl)-2,5-diphenyltetrazolium bromide test; format: functional, cell-based; conditions: HL-60, 72 h
Outline: (§1)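 Jurkat, RS4;11 and HL-60 cells grown in RPMI-1640; MCF-7, A549, HeLa and HT-29 cells grown in DMEM; both media with 10% FBS and penicillin/streptomycin. 8 × 10^3 cells per well were preincubated 18 h at 37 °C, 5% CO2, then exposed 72 h to a concentration range (DMSO ≤0.25%). Read-out was MTT; IC50 was taken against cells given the maximum DMSO. Mean ± SE of at least three experiments.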

[2] = Antiproliferative activity against human RS4:11 cells after 72 hrs by (3-(4,5-dimethylthiazol-2-yl)-2,5-diphenyltetrazolium bromide test; format: functional, cell-based; conditions: RS4-11, 72 h; outline: as §1
Jurkat = assay: Antiproliferative activity against human Jurkat cells after 72 hrs by (3-(4,5-dimethylthiazol-2-yl)-2,5-diphenyltetrazolium bromide test; format: functional, cell-based; outline: as §1
Tubulin = Tubulin (Bos taurus, UniProt Q6B856+Q862L2+Q862F3); assay: Inhibition of bovine brain tubulin assembly after 20 mins incubation by spectrophotometric analysis
Outline: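 Bovine brain tubulin (10 μM) was preincubated with varying compound concentrations in glutamate buffer at 30 °C, then chilled to 0 °C. GTP was added to 0.4 mM final and the mixture warmed to 30 °C in cuvettes.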

HUVEC = assay: Cytotoxicity against human HUVEC cells after 72 hrs by MTT assay; format: cell-based
Outline: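 HUVECs were isolated from umbilical cord veins, kept in M200 with low-serum growth supplement and used at passages 1–6. […] Mean ± SEM of three separate experiments.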

MDA-MB-231 = assay: Cytotoxicity against human MDA-MB-231 cells after 72 hrs by MTT assay; format: functional, cell-based; conditions: MDA-MB-231, 72 h
Mus musculus = assay: In vivo antitumor activity against mouse BNL 1ME A.7R.1 cells allografted in Balb/c mouse assessed as reduction in tumor growth at 5 mg/kg, ip up to 8 days relative to vehicle treated control; format: functional, organism-based; parameters: dose 5 mg/kg
Outline: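 Male Balb/c mice, 8 weeks old, received 10^7 BNL 1ME A.7R.1 cells in 200 μL PBS subcutaneously in the dorsal region. Mice were randomised into groups of 5 and dosed ip daily from day 2. Vehicle was 0.9% NaCl with 5% PEG 400 and 0.5% Tween 80, at 7 μL/g. Tumours were measured daily by caliper for 7 days; V = AB²/2.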

Compound	IC50 (HeLa) [nM]	IC50 (MCF7) [nM]	IC50 (A549) [nM]	IC50 (HT-29) [nM]	IC50 [1] [nM]	IC50 [2] [nM]	IC50 (Jurkat) [nM]	IC50 (Tubulin) [nM]	IC50 (HUVEC) [nM]	IC50 (MDA-MB-231) [nM]	inhibition (Mus musculus)
COC(=O)c1oc2ccccc2c1Nc1cc(OC)c(OC)c(OC)c1	260	7800	5280	930	4400	430	4100				
CCOC(=O)c1oc2c(OC)cccc2c1Nc1cc(OC)c(OC)c(OC)c1	270	2100	1100	110	590	230	290	6400			
COc1ccc(/C=C\c2cc(OC)c(OC)c(OC)c2)cc1O [COMBRETASTATIN A4]					1	0.8					
COC(=O)c1oc2c(OC)cccc2c1Nc1cc(OC)c(OC)c(OC)c1	130	520	1270	290	320	1	30	7600			
CCOc1cccc2c(Nc3cc(OC)c(OC)c(OC)c3)c(C(=O)OC)oc12	2530	> 10000	8900	3200	4200	400	3700				
CCOC(=O)c1oc2ccc(OC)cc2c1Nc1cc(OC)c(OC)c(OC)c1	1260	2900	8900	1400	3400	190	2300				
COC(=O)c1oc2c(O)c(OC)ccc2c1C(=O)c1cc(OC)c(OC)c(OC)c1									1	1	
COc1ccc(/C=C\c2cc(OC)c(OC)c(OC)c2)cc1OP(=O)(O)O											Active
CCOC(=O)c1oc2cccc(OC)c2c1Nc1cc(OC)c(OC)c(OC)c1	> 10000	> 10000	> 10000	> 10000	> 10000	> 10000	> 10000				
CCOC(=O)c1oc2ccccc2c1Nc1cc(OC)c(OC)c(OC)c1	1330	6600	5470	1600	2500	300	180				
CCOC(=O)c1oc2c(OCC)cccc2c1Nc1cc(OC)c(OC)c(OC)c1	3280	> 10000	7250	5300	5500	3000	9100				
COC(=O)c1oc2cccc(OC)c2c1Nc1cc(OC)c(OC)c(OC)c1	> 10000	> 10000	> 10000	> 10000	> 10000	> 10000	> 10000				
COC(=O)c1oc2ccc(OC)cc2c1Nc1cc(OC)c(OC)c(OC)c1	250	7900	1570	240	470	39	210	7500			
